Here are results for four molecules from ChEMBL document CHEMBL1129428 (J Med Chem, 1996).

Several values for one entry are separate records, joined by “and”; a condition that tells them apart may be missing. Equal values may be shown once. Where only a bound is given, the exact number is not on record here.

Data set [1] deals with Rattus norvegicus. Briefly: Compound was tested for anticonvulsant activity after Oral Administration into Rats by using MES screen test after 0.25h,dose 50 mg/kg; No activity was demonstarted. It counts as functional, organism-based. Details: dose 50 mg/kg. In a few lines: (§1)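 Rats received the compound orally. […] Rats were tested in the MES screen at 0.25, 0.5, 1, 2 and 4 h. Each value is the number of rats protected out of 4. The test followed NINDS procedures.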

Data set [2] concerns Mus musculus. Nature of the data set: Anticonvulsant activity after intraperitoneal injection into mice measured in a maximal electroshock scree (MES) screen. It counts as functional. Background: Protection in the maximal electroshock model is a classic sign of anticonvulsant action.
Data set [3] relates to Rattus norvegicus. Nature of the data set: Compound was tested for anticonvulsant activity after Oral Administration into Rats by using MES screen test after 0.5h,dose 50 mg/kg; No activity was demonstarted. It counts as functional, organism-based. Set-up: dose 50 mg/kg. Summed up:
as §1

In data set [4] the test system is Rattus norvegicus. Nature of the data set: Compound was tested for anticonvulsant activity after Oral Administration into Rats by using MES screen test after 1h,dose 50 mg/kg; No activity was demonstarted. Set-up: dose 50 mg/kg. It counts as functional, organism-based. Summed up: as §1
Data set [5] has as its system Rattus norvegicus. Nature of the data set: Compound was tested for anticonvulsant activity after Oral Administration into Rats by using MES screen test after 2h,dose 50 mg/kg; No activity was demonstarted. It counts as functional, organism-based. Details: dose 50 mg/kg. In a few lines:
as §1

A short description of data set [6]: Partition coefficient (logP). It counts as physicochemical. The conditions noted are these: octanol/water. Summed up: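 Partition between 1-octanol and buffer at pH 7.4, with solutions prepared in 1-octanol before buffer is added. Quantified by UV, using λmax and ε values measured in 1-octanol.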
In data set [7] the test system is Rattus norvegicus. Nature of the data set: Compound was tested for anticonvulsant activity after Oral Administration into Rats by using MES screen test after 4h,dose 50 mg/kg; No activity was demonstarted. It counts as functional, organism-based. Set-up: dose 50 mg/kg. Summed up: as §1
The subject of data set [8] is Mus musculus. Nature of the data set: Compound was tested for anticonvulsant activity after intraperitoneal injection into mice by using scPTZ screen test after 0.25 hr. It counts as functional. Conditions: ip. In a few lines:
(§2)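 Quantitative intraperitoneal mouse testing in the MES, scPTZ or rotorod neurotoxicity screens at the peak time given for each compound (0.25–2 h). ED50 or TD50 reported in mg/kg with 95% CI and slope (SE).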

Data set [9] concerns Rattus norvegicus. Nature of the data set: Compound was tested for anticonvulsant activity after Oral Administration into Rats by using MES screen test after 1h,dose 12.5 mg/kg; number of rats out of four which were protected. It counts as functional. Summed up:
as §1

Data set [10] deals with Mus musculus. Briefly: Anticonvulsant activity after intraperitoneal injection into mice by using MES screen test after 0.5 hr. It counts as functional.
A short description of data set [11]: Protection index = TD50/ED50 (MES). Conditions: mouse, in vivo; read-out: PI.
The test system of data set [12] is Mus musculus. Briefly: Compound was tested for anticonvulsant activity after intraperitoneal injection into mice by using MES screen test after 1 hr. It counts as functional. The conditions noted are these: ip. Summed up: as §2
The subject of data set [13] is Mus musculus. Briefly: Toxicity after intraperitoneal injection into mice by using toxicity screen test after 0.5 hr. Conditions: in vivo, ip. It counts as organism-based. In a few lines: (§3)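 Mice injected intraperitoneally at 30, 100 and 300 mg/kg and examined 0.5 and 4 h afterwards. Each entry is the minimum dose giving activity (MES protection, scPTZ protection, or rotorod failure for neurotoxicity) in half or more of the mice. Activity is called absent if nothing occurs at 300 mg/kg.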

Data set [14] concerns Rattus norvegicus. Nature of the data set: Compound was tested for anticonvulsant activity after Oral Administration into rat by using MES screen test after 2 hr. It counts as functional. Summed up:
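Rats dosed orally, typically at 50 mg/kg first, then mostly 12.5 mg/kg (some compounds at 30 mg/kg), and tested by maximal electroshock. Four rats per compound, scored at 0.25, 0.5, 1, 2 and 4 h as the number of rats protected out of 4.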

Data set [15] has as its system Mus musculus. Briefly: Anticonvulsant activity after intraperitoneal injection into mice by using scPTZ screen after 0.5 hr. It counts as functional.
Data set [16] is described as follows: Compound was tested for toxicity after oral administration in rat by using neurotoxicity screen test after 2 hr. The conditions noted are these: in vivo. It counts as organism-based. In a few lines: (§4)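 Rat neurotoxicity after oral dosing, observed at 0.25, 0.5, 1, 2, 4, 6, 8 and 24 h (8 h omitted for one compound).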
Data set [17] in a line: (§5) Protection index = TD50/ED50 (MES). It counts as ADME. The conditions noted are these: read-out: TI.
Data set [18] deals with Mus musculus. Nature of the data set: Compound was tested for toxicity after intraperitoneal injection into mice by using toxicity screen test after 4 hr. It counts as organism-based. The conditions noted are these: in vivo, ip. In a few lines:
as §3

In data set [19] the test system is Rattus norvegicus. Briefly: Anticonvulsant activity after oral administration into rats. Set-up: concentration or dose not given beside the values. It counts as functional.
A short description of data set [20]: Compound was tested for toxicity after intraperitoneal injection into mice by using neurotoxicity screen test after 2 hr. The conditions noted are these: mouse, in vivo, ip. It counts as organism-based. In a few lines: as §2
Data set [21] relates to Rattus norvegicus. Briefly: Compound was tested for anticonvulsant activity after Oral Administration into Rats by using MES screen test after 0.25h,dose 12.5 mg/kg; No activity was demonstarted. It counts as functional, organism-based. Details: dose 12.5 mg/kg. Summed up:
as §1

Data set [22] has as its system Rattus norvegicus. Nature of the data set: Compound was tested for anticonvulsant activity after Oral Administration into Rats by using MES screen test after 4h,dose 12.5 mg/kg; number of rats out of four which were protected. It counts as functional. Summed up: as §1
Data set [23] has as its system Rattus norvegicus. Briefly: Compound was tested for anticonvulsant activity after Oral Administration into Rats by using MES screen test after 2h,dose 12.5 mg/kg; number of rats out of four which were protected. It counts as functional. Summed up: as §1
Data set [24] relates to Rattus norvegicus. Briefly: Compound was tested for anticonvulsant activity after Oral Administration into Rats by using MES screen test after 0.5h,dose 50 mg/kg; number of rats out of four which were protected. It counts as functional. In a few lines: as §1
In data set [25] the test system is Rattus norvegicus. Briefly: Compound was tested for anticonvulsant activity after Oral Administration into Rats by using MES screen test after 2h,dose 50 mg/kg; number of rats out of four which were protected. It counts as functional. In a few lines: as §1
Data set [26] relates to Rattus norvegicus. Nature of the data set: Compound was tested for anticonvulsant activity after Oral Administration into Rats by using MES screen test after 4h,dose 50 mg/kg; number of rats out of four which were protected. It counts as functional. Summed up: as §1
The subject of data set [27] is Rattus norvegicus. Briefly: Compound was tested for anticonvulsant activity after Oral Administration into Rats by using MES screen test after 0.25h,dose 50 mg/kg; number of rats out of four which were protected. It counts as functional. Summed up:
as §1

Data set [28] relates to Rattus norvegicus. Nature of the data set: Compound was tested for anticonvulsant activity after Oral Administration into Rats by using MES screen test after 1 hr, dose 50 mg/kg; number of rats out of four which were protected. It counts as functional. Summed up: as §1
For data set [29], the species on record is Rattus norvegicus. The data set is described as §5. It counts as ADME, organism-based. The conditions noted are these: in vivo.
For data set [30], the system named is Mus musculus. Briefly: Compound was tested for anticonvulsant activity after intraperitoneal injection into mice by using scPTZ screen test after 2 hr. It counts as functional. Conditions: ip. Summed up: as §2
Data set [31] is described as follows: Protection index = TD50/ED50. Conditions: read-out: PI. It counts as ADME.
The nature of data set [32]: Compound was tested for toxicity after oral administration in rat by using neurotoxicity screen test after 4 hr. It counts as organism-based. The conditions noted are these: in vivo. Summed up:
as §4

As a reminder, the logP is the decadic logarithm of the partition coefficient of the neutral form, usually between octanol and water. For the molecule `NC(=O)N/N=C\c1cccc(Oc2ccccc2)c1`, the Activity result with Rattus norvegicus [1], in the data set with Rattus norvegicus [3], in the data set with Rattus norvegicus [4], in the data set on Rattus norvegicus [5] and in the data set with Rattus norvegicus [7] was “No activity” throughout. The Dose with Mus musculus [2] turned out to be 300 mg/kg. Moreover, the logP in [6] worked out at 2.07.
Usually ED50 stands for the dose at which the effect has come halfway, by size or by number of responders. Usually TD50 stands for the dose at which the toxic effect under study appears in half of the subjects. In the case of `C/C(=N/NC(N)=O)c1ccc(Oc2ccc(F)cc2)cc1`, the ED50 is over 80 mg/kg in the data set with Mus musculus [8], 11.6 mg/kg with Mus musculus [12] and 3.37 mg/kg in the data set with Rattus norvegicus [14]. Besides, the Activity is 4 in the data set with Rattus norvegicus [9]; 4 in the data set on Rattus norvegicus [19]; “No activity” in the data set on Rattus norvegicus [21]; 4 in the data set with Rattus norvegicus [22]; 4 in the data set on Rattus norvegicus [23]. Besides, the Dose in the data set on Mus musculus [10] turned out to be 30 mg/kg; in the data set on Mus musculus [2], 30 mg/kg; with Mus musculus [13], 300 mg/kg; in the data set on Mus musculus [15], 100 mg/kg; in the data set on Mus musculus [18], 100 mg/kg. Further, the selectivity ratio in data set [11] worked out at 5.22; in data set [17] it was 32.3. The TD50 at 2 h in data set [16] came out at 109 mg/kg; in data set [20], 60.7 mg/kg. The same molecule displayed a log partition coefficient (logP) in [6] of 2.03.
In the case of `NC(=O)N/N=C/c1ccc(Oc2ccc(Br)cc2)cc1`, the Activity in the data set with Rattus norvegicus [24] is 4; in the data set with Rattus norvegicus [25], 4; in the data set on Rattus norvegicus [26], 4; in the data set on Rattus norvegicus [27] it was 1; with Rattus norvegicus [28], 4. Moreover, the Dose in the data set with Mus musculus [10] stood at 30 mg/kg; with Mus musculus [2] it was 30 mg/kg; in the data set on Mus musculus [13] it was 300 mg/kg; in the data set with Mus musculus [18] it was 30 mg/kg.
As for `CC/C(=N/NC(N)=O)c1ccc(Oc2ccc(F)cc2)cc1`, the Activity was 4 with Rattus norvegicus [9]; 2 in the data set with Rattus norvegicus [19]; “No activity” in the data set on Rattus norvegicus [21]; 4 in the data set with Rattus norvegicus [22]; 4 in the data set with Rattus norvegicus [23]. Further, the Dose in the data set with Mus musculus [10] came to 30 mg/kg; with Mus musculus [2] it was 30 mg/kg; in the data set with Mus musculus [13], 300 mg/kg; with Mus musculus [15] it was 100 mg/kg; with Mus musculus [18], 100 mg/kg. The ED50 in the data set on Mus musculus [12] was 5.46 mg/kg; in the data set with Rattus norvegicus [14], 4.25 mg/kg; with Mus musculus [30] it was 12.8 mg/kg. Moreover, the PI in the data set filed under Rattus norvegicus [29] was 6.45 and 16.9. For the same molecule, the selectivity ratio in [31] came to 2.75. The molecule also yielded a TD50 at 2 h in data set [20] of 35.3 mg/kg. The molecule further gave a TD50 at 4 h in [32] of over 72 mg/kg.
